Measured values reported in ChEMBL document CHEMBL1131088 (J Med Chem, 1998).

Tests used:
[1] = target: Dihydroorotate dehydrogenase (quinone), mitochondrial (Homo sapiens, UniProt Q02127); test: In vitro inhibitory activity against human dihydroorotate dehydrogenase (DHODH)
Jurkat = test: In vitro inhibitory activity against Jurkat cell proliferation; format: functional, cell-based; details: Homo sapiens
Method in brief: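 Human Jurkat T cells kept in FCS-supplemented RPMI; 5 × 10⁴ cells/well cultured 2 days in 200 μL RPMI with test compound. Proliferation read as [³H]thymidine incorporation at the end of culture.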

Mus musculus [2] = species on record: Mus musculus; test: In vitro inhibitory activity against mouse mixed lymphocyte reaction (MLR); format: functional
Method in brief: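 Equal numbers of C57Bl/6 (H-2^b) and CBA/2 (H-2^k) spleen cells mixed; 4 × 10⁵ cells/well with serial dilutions (DMSO/water) in 200 μL complete RPMI, 4 days, 37 °C, 5% CO₂. Proliferation by [³H]thymidine incorporation.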

Mus musculus [3] = species on record: Mus musculus; test: In vitro inhibitory activity against murine antibody response to T-cell independent B-cell antigen TNP-LPS (type I); format: functional
Method in brief: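 C57Bl/6 nu/nu and C57Bl/6 spleen cells, 2 × 10⁵/well in duplicate, IMDM-ATL + 10% FCS with serial drug dilutions and optimal TNP-LPS, 4 days at 37 °C. Pooled supernatants went to ELISA on BSA-DNP plates, developed with biotin anti-mouse IgM, streptavidin-alkaline phosphatase and pNPP, read at 405/490 nm. % inhibition was taken relative to unstimulated (low) and stimulated (high) controls.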

Chain of Dihydroorotate dehydrogenase (quinone), mitochondrial (Q02127 whole entry): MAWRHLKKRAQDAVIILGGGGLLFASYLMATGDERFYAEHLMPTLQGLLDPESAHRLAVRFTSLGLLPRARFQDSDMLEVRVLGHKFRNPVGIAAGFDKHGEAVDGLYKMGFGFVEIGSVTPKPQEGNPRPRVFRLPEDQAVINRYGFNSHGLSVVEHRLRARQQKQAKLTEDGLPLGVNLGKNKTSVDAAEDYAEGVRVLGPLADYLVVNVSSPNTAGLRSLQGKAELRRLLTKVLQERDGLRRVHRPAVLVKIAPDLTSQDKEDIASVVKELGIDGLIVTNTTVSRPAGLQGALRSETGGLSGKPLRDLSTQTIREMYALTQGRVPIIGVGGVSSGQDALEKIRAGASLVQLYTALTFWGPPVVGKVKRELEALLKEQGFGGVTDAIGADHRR

IC50 [1] [µM]	IC50 (Jurkat) [µM]	IC50 (Mus musculus [2]) [µM]	IC50 (Mus musculus [3]) [µM]	Structure (SMILES)
16.5	> 50	16.5	26.5	Cc1cc(Nc2ccc(C(F)(F)F)cc2)[nH]n1
22.5	43	18.7	14.6	Cc1n[nH]c(Nc2ccc(C(F)(F)F)cc2)c1C
22.4	–	–	35	Cc1n[nH]c(Nc2c(F)cc(F)cc2F)c1C#N
6.2	31.2	3.4	13.8	FC(F)(F)c1ccc(Nc2[nH]nc3c2CCCC3)cc1
> 50	–	–	> 50	Cc1n[nH]c(Nc2ccccc2C(F)(F)F)c1C#N
4	> 50	3.1	4.7	CC(C)c1n[nH]c(Nc2ccc(C(F)(F)F)cc2)c1C#N
> 50	31.8	2.9	22.4	N#Cc1c(C2CCCC2)n[nH]c1Nc1ccc(C(F)(F)F)cc1
> 50	47.2	16.1	23.1	Cc1nn(C)c(Nc2ccc(C(F)(F)F)cc2)c1C#N
> 50	> 50	5.3	5.8	CC(C)(C)c1[nH]nc(Nc2ccc(C(F)(F)F)cc2)c1C#N
> 50	10.8	3.6	13.6	N#Cc1c(-c2ccncc2)n[nH]c1Nc1ccc(C(F)(F)F)cc1
> 50	–	–	27	N#Cc1c(-c2cccnc2)n[nH]c1Nc1ccc(C(F)(F)F)cc1
> 50	–	–	> 50	N#Cc1c(-c2ccco2)n[nH]c1Nc1ccc(C(F)(F)F)cc1
2.7	–	–	21.3	Cc1n[nH]c(Nc2ccc(C(F)(F)F)cc2)c1CO
> 50	–	–	23.8	CCOC(=O)c1c(C)n[nH]c1Nc1ccc(C(F)(F)F)cc1
> 50	–	–	20.9	Cc1n[nH]c(Nc2ccc(C(F)(F)F)c(Br)c2)c1C#N
> 50	> 50	3.7	14.7	N#Cc1c(Nc2ccc(C(F)(F)F)cc2)n[nH]c1N
> 50	–	–	> 50	Cc1n[nH]c(Nc2cccc(C(F)(F)F)c2)c1C#N
> 50	–	–	> 50	N#Cc1c(-c2cccs2)n[nH]c1Nc1ccc(C(F)(F)F)cc1
> 50	> 50	> 50	> 50	Cc1n[nH]c(Nc2ccccc2)c1C#N

IC50 [1] [µM]	IC50 (Jurkat) [µM]	IC50 (Mus musculus [2]) [µM]	IC50 (Mus musculus [3]) [µM]	Structure (SMILES)
> 50	> 50	23.6	19.1	Cc1n[nH]c(N(C)c2ccc(C(F)(F)F)cc2)c1C#N
3.2	> 50	6	11.6	Cc1n[nH]c(Nc2ccc(C#N)cc2)c1C#N
3.6	12.3	7.6	30.6	Cc1n[nH]c(Nc2ccc(C(C)(C)C)cc2)c1C#N
> 50	–	–	> 50	Cc1n[nH]c(Nc2ccc(N)cc2)c1C#N
> 50	–	–	29.4	Cc1n[nH]c(Nc2ccc(C(F)(F)F)cc2)c1-c1ccccc1
12.1	–	–	> 50	Cc1ccc(Nc2[nH]nc(C)c2C#N)cc1
> 50	> 50	40.5	17.1	Cc1n[nH]c(NCc2ccc(C(F)(F)F)cc2)c1C#N
> 50	16.2	6.7	28	Cc1n[nH]c(Nc2cc(C(F)(F)F)cc(C(F)(F)F)c2)c1C#N
> 50	–	–	> 50	N#Cc1c(Nc2ccc(C(F)(F)F)cc2)n[nH]c1O
9	> 50	4.3	6.5	Cc1n[nH]c(Nc2ccc([N+](=O)[O-])cc2)c1C#N
19.4	> 50	7.4	9.2	Cc1n[nH]c(Nc2ccc(F)cc2)c1C#N
> 50	38.7	7.5	16.9	CCNc1[nH]nc(Nc2ccc(C(F)(F)F)cc2)c1C#N
2.6	> 50	2.1	5.3	Cc1n[nH]c(Nc2ccc(C(F)(F)F)cc2)c1C#N
6.5	17.7	8.6	16.7	O=C1CCCc2n[nH]c(Nc3ccc(C(F)(F)F)cc3)c21
> 50	41	20.3	17.4	C/C(=N\N)c1c(C)n[nH]c1Nc1ccc(C(F)(F)F)cc1
> 50	–	–	32	N#Cc1c(-c2ccccc2)n[nH]c1Nc1ccc(C(F)(F)F)cc1
–	> 10	–	–	C/C=C/C[C@@H](C)[C@@H](O)[C@H]1C(=O)N[C@@H](CC)C(=O)N(C)CC(=O)N(C)[C@@H](CC(C)C)C(=O)N[C@@H](C(C)C)C(=O)N(C)[C@@H](CC(C)C)C(=O)N[C@@H](C)C(=O)N[C@H](C)C(=O)N(C)[C@@H](CC(C)C)C(=O)N(C)[C@@H](CC(C)C)C(=O)N(C)[C@@H](C(C)C)C(=O)N1C [CYCLOSPORINE]
–	41.4	7.4	5.1	Cc1oncc1C(=O)Nc1ccc(C(F)(F)F)cc1 [LEFLUNOMIDE]

Structure (SMILES)	IC50 [1] [µM]	IC50 (Jurkat) [µM]	IC50 (Mus musculus [2]) [µM]	IC50 (Mus musculus [3]) [µM]
Cc1n[nH]c(Nc2ccc(OC(F)(F)F)cc2)c1C#N	0.5	16.1	0.45	20
